From ChEMBL document CHEMBL1125748, “Non-steroidal antiandrogens. Design of novel compounds based on an infrared study of the dominant conformation and hydrogen-bonding properties of a series of anilide antiandrogens” (J Med Chem, 1991)

Tests used:
[1] = target: T1, Androgen receptor (Rattus norvegicus) (UniProt P15207); experiment: In vitro relative binding affinity for rat androgen receptor
T1 sequence (whole entry): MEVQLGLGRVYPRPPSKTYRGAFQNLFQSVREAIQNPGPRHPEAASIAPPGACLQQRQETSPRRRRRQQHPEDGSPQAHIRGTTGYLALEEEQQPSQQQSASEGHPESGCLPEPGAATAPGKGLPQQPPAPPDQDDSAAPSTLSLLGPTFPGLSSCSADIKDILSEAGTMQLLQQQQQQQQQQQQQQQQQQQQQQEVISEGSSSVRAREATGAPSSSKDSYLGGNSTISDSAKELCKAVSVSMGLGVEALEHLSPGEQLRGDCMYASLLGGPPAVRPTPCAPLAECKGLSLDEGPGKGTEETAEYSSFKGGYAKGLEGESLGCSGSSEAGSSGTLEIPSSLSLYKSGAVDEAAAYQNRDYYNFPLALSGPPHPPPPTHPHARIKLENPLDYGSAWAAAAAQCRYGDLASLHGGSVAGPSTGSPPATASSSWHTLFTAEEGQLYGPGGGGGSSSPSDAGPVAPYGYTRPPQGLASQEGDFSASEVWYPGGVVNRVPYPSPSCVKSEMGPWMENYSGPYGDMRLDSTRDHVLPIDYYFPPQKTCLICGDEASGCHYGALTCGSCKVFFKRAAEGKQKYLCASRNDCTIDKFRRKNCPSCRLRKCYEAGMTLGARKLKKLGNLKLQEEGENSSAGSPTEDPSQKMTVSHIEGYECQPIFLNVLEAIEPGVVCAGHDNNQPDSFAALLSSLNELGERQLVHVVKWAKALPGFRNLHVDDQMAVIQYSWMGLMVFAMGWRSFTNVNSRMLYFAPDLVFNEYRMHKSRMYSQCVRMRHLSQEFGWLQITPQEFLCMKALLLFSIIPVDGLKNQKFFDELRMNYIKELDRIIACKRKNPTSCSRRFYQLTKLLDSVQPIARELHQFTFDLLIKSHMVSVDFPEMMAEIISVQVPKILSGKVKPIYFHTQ

[2] = target: T1, Androgen receptor (Rattus norvegicus); experiment: Anti-androgenic activity in vivo on groups of five rats treated with seven daily oral doses of testosterone propionate at 200 ug/kg; assay type: functional, organism-based; conditions: in the assay text read “seven daily subcutaneous doses” for “seven daily oral doses”
How it was run: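 Male rats, five per group, castrated at 24 days of age, then given testosterone propionate 200 µg/kg subcutaneously daily for seven days. Antiandrogen was given orally, daily, over the same seven days. Rats were killed 24 h after the last dose and seminal vesicles weighed. Percent inhibition of testosterone-stimulated weight was taken against a running castrate control, and ED50 was read from the dose-response curve.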

[3] = Partition coefficient (logP); assay type: physicochemical; conditions: octanol/water
[4] = target: T1, Androgen receptor (Rattus norvegicus); experiment: Inhibition of anti-androgenic activity in vivo on groups of five rats treated with seven daily subcutaneous doses of testosterone propionate at 200 ug/kg
[5] = target: T1, Androgen receptor (Rattus norvegicus); experiment: In vitro relative binding affinity for rat Androgen receptor

SMILES | relative binding affinity (RBA) [1] | logP [3] | further results
OC(/C=C/c1ccc(Cl)c(Cl)c1)(CCl)C(F)(F)F (configuration not stated) | 1.8 | – | ED50 [2]: 2 mg/kg
CC(O)(C(=O)Nc1ccc([N+](=O)[O-])c(C(F)(F)F)c1)C(F)(F)F (configuration not stated) | – | 3.21 | –
Cc1c(C(C)(O)C(F)(F)F)[nH]c2ccccc12 (configuration not stated) | 6.7 | – | inhibition [4]: 33%
CC(C)(O)C(=O)Nc1ccc([N+](=O)[O-])c(C(F)(F)F)c1 [HYDROXYFLUTAMIDE] | 2.1 | 2.7 | –
CN(C(=O)C(C)(C)O)c1ccc([N+](=O)[O-])c(C(F)(F)F)c1 | – | 3.06 | –
N#CCC(O)(/C=C/c1ccc(Cl)c(Cl)c1)C(F)(F)F (configuration not stated) | 3.6 | – | ED50 [2]: 2.5 mg/kg
CC(O)(/C=C/c1ccc(Cl)c(Cl)c1)C(F)(F)F (configuration not stated) | – | – | relative binding affinity (RBA) [5]: < 0.2
CC(O)(C(=O)Nc1ccc([N+](=O)[O-])c(C(F)(F)F)c1)C(F)F (configuration not stated) | – | 3.76 | –
CC(O)(CF)C(=O)Nc1ccc([N+](=O)[O-])c(C(F)(F)F)c1 (configuration not stated) | – | 3.5 | relative binding affinity (RBA) [5]: 5.9
CC(C)C(=O)Nc1ccc([N+](=O)[O-])c(C(F)(F)F)c1 [FLUTAMIDE] | – | 3.35 | –
OC(/C=C/c1ccc(Cl)c(Cl)c1)(C(F)(F)F)C(F)(F)F | < 0.2 | – | –
CC(C)(O)C(=O)Nc1ccc(Cl)cc1 | – | 2 | –
CC(=O)C(O)(/C=C/c1ccc(Cl)c(Cl)c1)C(F)(F)F (configuration not stated) | 0.4 | – | –
CC(C)(O)C(=O)Nc1ccc([N+](=O)[O-])cc1 | – | 1.61 | –
NC(=O)CC(O)(/C=C/c1ccc(Cl)c(Cl)c1)C(F)(F)F (configuration not stated) | 0.5 | – | ED50 [2]: 2.5 mg/kg
CC(C(=O)Nc1ccc([N+](=O)[O-])c(C(F)(F)F)c1)C(F)(F)F (configuration not stated) | – | 3.71 | –
